Holding throughout (type): cell-based
Test [1] deals with Sodium-dependent dopamine transporter (Homo sapiens, UniProt Q01959). In words: In vitro displacement of [3H]GBR-12935 from human dopamine transporter expressed in HEK293 cells. Put shortly: (§1)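 Competitive binding using cloned human transporters expressed in HEK-293 cells. NET was labelled with [³H]nisoxetine and DAT with [³H]GBR12935, following a previously published procedure.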
A general note: In a radioligand displacement assay an active substance lowers the binding of a labelled ligand.

Test [2] has as its target Sodium-dependent serotonin transporter (Homo sapiens, UniProt P31645). In words: In vitro displacement of [3H]paroxetine from human serotonin transporter expressed in HEK293 cells.
The target of test [3] is Sodium-dependent noradrenaline transporter (Homo sapiens, UniProt P23975). In words: In vitro displacement of [3H]nisoxetine from human norepinephrine transporter expressed in HEK293 cells. Put shortly: as §1

What is called Ki is the equilibrium dissociation constant of an inhibitor or competing ligand from its target. A higher Ki goes with a looser hold on the target.

Sequence of Sodium-dependent dopamine transporter (Q01959 whole entry): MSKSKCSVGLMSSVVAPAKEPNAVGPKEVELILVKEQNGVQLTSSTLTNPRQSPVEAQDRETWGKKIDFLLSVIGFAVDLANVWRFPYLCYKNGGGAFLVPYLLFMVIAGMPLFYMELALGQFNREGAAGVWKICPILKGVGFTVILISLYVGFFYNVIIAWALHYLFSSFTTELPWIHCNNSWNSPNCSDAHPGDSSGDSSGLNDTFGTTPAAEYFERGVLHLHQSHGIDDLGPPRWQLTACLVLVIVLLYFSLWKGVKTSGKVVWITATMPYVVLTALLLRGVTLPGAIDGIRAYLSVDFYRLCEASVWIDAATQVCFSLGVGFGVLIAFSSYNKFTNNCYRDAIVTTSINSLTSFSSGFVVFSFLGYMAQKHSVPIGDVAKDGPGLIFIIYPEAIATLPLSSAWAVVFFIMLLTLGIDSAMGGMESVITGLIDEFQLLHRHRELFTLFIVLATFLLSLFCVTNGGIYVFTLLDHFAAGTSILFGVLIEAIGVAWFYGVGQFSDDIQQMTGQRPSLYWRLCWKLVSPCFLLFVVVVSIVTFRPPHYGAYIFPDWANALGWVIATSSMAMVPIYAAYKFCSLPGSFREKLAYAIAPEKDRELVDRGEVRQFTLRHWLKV
Sequence of Sodium-dependent noradrenaline transporter (P23975 whole entry): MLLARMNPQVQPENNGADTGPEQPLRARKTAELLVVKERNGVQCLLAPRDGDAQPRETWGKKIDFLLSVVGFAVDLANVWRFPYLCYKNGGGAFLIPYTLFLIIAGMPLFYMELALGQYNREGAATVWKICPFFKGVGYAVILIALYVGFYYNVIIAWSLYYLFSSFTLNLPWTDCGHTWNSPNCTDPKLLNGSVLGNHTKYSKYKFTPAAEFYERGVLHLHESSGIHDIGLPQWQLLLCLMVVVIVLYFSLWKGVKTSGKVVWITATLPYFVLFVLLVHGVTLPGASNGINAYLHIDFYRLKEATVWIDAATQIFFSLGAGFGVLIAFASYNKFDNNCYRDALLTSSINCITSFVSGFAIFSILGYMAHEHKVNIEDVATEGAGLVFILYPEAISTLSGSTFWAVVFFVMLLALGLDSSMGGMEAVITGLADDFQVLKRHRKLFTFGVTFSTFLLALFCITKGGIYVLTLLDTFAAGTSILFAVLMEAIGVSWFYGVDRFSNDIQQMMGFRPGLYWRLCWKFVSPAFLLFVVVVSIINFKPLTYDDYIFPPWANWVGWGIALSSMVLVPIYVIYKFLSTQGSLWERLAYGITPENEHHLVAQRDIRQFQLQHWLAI
Sequence of Sodium-dependent serotonin transporter (P31645 whole entry): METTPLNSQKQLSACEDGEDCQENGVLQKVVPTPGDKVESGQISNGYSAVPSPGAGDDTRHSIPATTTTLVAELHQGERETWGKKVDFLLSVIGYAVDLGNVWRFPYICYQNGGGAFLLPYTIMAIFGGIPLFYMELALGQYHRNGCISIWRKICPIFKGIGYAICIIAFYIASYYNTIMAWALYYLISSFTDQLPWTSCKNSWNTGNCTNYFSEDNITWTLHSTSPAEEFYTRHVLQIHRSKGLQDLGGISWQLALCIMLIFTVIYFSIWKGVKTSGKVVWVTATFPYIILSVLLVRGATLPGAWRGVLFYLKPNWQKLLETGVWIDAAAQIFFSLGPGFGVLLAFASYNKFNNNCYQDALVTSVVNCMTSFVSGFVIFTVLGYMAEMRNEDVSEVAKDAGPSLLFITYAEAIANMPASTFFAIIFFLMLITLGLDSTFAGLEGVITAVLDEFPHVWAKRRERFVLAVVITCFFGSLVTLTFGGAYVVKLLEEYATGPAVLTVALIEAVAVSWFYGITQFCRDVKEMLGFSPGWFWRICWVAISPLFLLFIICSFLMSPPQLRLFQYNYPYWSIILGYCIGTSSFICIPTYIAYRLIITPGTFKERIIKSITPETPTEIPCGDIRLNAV

Turning to `Cc1ccc(Sc2ccccc2CNCCF)c(N)c1`, the Ki in test [1] was 4.43 µM; in test [2] it was 0.0713 µM; in test [3] it was 3.91 µM.

As to `CCNCc1ccccc1Sc1ccc(C)cc1N`, the Ki amounted to 2.12 µM in test [1] and 7.55 µM in test [3].

For the origin of these results see ChEMBL document CHEMBL1145212, “Fluorinated diaryl sulfides as serotonin transporter ligands: synthesis, structure-activity relationship study, and in vivo evaluation of fluorine-18-labeled compounds as PET imaging agents” (J Med Chem, 2005).
